Here are results for seven molecules from ChEMBL document CHEMBL3102834, “Discovery of 5-substituted pyrrolo[2,3-d]pyrimidine antifolates as dual-acting inhibitors of glycinamide ribonucleotide formyltransferase and 5-aminoimidazole-4-carboxamide ribonucleotide formyltransferase in de novo purine nucleotide biosynthesis: implications of inhibiting …” (J Med Chem, 2013).

In general, IC50 refers to the concentration that inhibits the measured activity by half.

The subject of assay [1] is KB. Kind of assay: Cytotoxicity against human KB cells expressing human RFC/FRalpha/PCFT after 96 hrs by CellTitre-Blue fluorescence assay in presence of thymidine. Format: functional, cell-based. The method, boiled down: (§1)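 KB cells were grown in FF-RPMI with DFBS and 2 nM LCV, exposed to antifolate (0–1 μM) for 96 h at 37 °C, and read by CellTiter-Blue fluorescence. IC50 was taken from dose–response curves relative to untreated cells. Protection arms added adenosine 60 μM, thymidine 10 μM, AICA 320 μM, or folic acid 200 nM. Means of 3–10 experiments.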

A short description of assay [2]: Cytotoxicity against chinese hamster R2(VC) cells after 96 hrs by CellTitre-Blue fluorescence assay. Format: functional, cell-based. To be noted: Cricetulus griseus. The method, boiled down:
(§2)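 CHO sublines were grown in FF-RPMI/DFBS; transfectants were maintained with G418. Cells were exposed to antifolate (0–1 μM) for 96 h at 37 °C with 2 nM LCV (RT16) or 25 nM LCV (R2/PCFT4). PC43-10 cells were grown in standard RPMI1640/DFBS instead. FRα specificity was tested by adding 200 nM folic acid. Viable cells were read by CellTiter-Blue fluorescence (ex 560/em 590), and IC50 was taken from dose–response curves; means of 3–10 experiments.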

The test system of assay [3] is KB. Kind of assay: Cytotoxicity against human KB cells expressing human RFC/FRalpha/PCFT after 96 hrs by CellTitre-Blue fluorescence assay in presence of AICA. Format: functional, cell-based. The essentials:
as §1

Assay [4] has as its system KB. Kind of assay: Cytotoxicity against human KB cells expressing human RFC/FRalpha/PCFT after 96 hrs by CellTitre-Blue fluorescence assay in presence of adenosine. Format: functional, cell-based. The method, boiled down: as §1
A short description of assay [5]: Cytotoxicity against chinese hamster RT16 cells expressing human FRalpha after 96 hrs by CellTitre-Blue fluorescence assay in presence of folic acid. The following applies: Cricetulus griseus, RT16, 96 h. Type of assay: functional, cell-based. The method, boiled down: as §2
In assay [6] the test system is R2. Briefly: Cytotoxicity against chinese hamster R2 cells after 96 hrs by CellTitre-Blue fluorescence assay. To be noted: Cricetulus griseus, R2, 96 h.
The nature of assay [7]: Cytotoxicity against chinese hamster PC43-10 cells expressing human RFC after 96 hrs by CellTitre-Blue fluorescence assay. Type of assay: functional, cell-based. The following applies: Cricetulus griseus, PC43-10, 96 h. The essentials:
as §2

For assay [8], the system named is R2. Kind of assay: Cytotoxicity against chinese hamster R2 cells expressing human PCFT4 after 96 hrs by CellTitre-Blue fluorescence assay. Format: functional, cell-based, Cricetulus griseus. The following applies: R2, 96 h.
Assay [9] has as its system KB. Briefly: Cytotoxicity against human KB cells at 10 mM after 96 hrs by CellTitre-Blue fluorescence assay. Format: functional. The following applies: read-out: GI. The method, boiled down:
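KB cells were exposed for 96 h at 37 °C to metformin (0–10 mM) or AICA (0–2 mM) in FF-RPMI/DFBS with 2 nM LCV. Growth was read by CellTiter-Blue fluorescence relative to drug-free cells.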

In assay [10] the target is Bifunctional purine biosynthesis protein ATIC (Homo sapiens) (UniProt P31939). Kind of assay: Inhibition of AICARFTase in human KB cells assessed as phosphorylated AMPK at 10 mM after 48 hrs by Western blot analysis. Type of assay: cell-based. The method, boiled down:
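KB cells were treated for 48 h with 10 μM thymidine, or with AMPK activators (metformin 10 mM, AICA 1 mM, AICAR 1 mM) against a water/DMSO vehicle. Cells were sonicated in 10 mM Tris-HCl pH 7.0 with protease/phosphatase inhibitors. 90 μg protein was run on 4–20% SDS gels and blotted for phospho-AMPK, total AMPK and β-actin, with infrared detection.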

Calls of active or inactive are those of the source. No cut-off for these calls is given here.

Bifunctional purine biosynthesis protein ATIC (Homo sapiens), sequence (P31939 whole entry, looked up): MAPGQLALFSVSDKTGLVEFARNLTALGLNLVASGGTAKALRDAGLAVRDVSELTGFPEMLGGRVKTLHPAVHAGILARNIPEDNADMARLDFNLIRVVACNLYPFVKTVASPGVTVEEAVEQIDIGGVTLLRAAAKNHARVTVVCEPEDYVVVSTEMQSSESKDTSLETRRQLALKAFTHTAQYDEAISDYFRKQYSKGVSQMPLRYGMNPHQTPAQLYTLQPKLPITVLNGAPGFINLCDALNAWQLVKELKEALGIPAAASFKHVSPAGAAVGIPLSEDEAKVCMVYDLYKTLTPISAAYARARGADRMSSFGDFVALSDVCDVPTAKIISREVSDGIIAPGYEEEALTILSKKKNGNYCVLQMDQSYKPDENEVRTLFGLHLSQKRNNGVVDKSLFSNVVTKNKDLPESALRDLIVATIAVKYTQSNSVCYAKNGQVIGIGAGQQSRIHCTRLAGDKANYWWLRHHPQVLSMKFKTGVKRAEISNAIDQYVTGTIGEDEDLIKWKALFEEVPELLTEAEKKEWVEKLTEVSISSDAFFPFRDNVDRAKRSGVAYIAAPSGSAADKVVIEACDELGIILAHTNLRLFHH

As for `Nc1nc2[nH]cc(CCCc3ccc(C(=O)N[C@@H](CCC(=O)O)C(=O)O)cc3)c2c(=O)[nH]1`, the outcome in assay [1] and in [3] was Active. Moreover, the IC50 in [2], in [5] and in [6] was greater than 1000 nM each time. For the same molecule, the outcome in assay [4] was inactive.
Regarding `Nc1nc2[nH]c(CCCc3ccc(C(=O)N[C@@H](CCC(=O)O)C(=O)O)cc3)cc2c(=O)[nH]1`, the IC50 in assay [2] is greater than 1000 nM; in assay [6], greater than 1000 nM; in [7] it was 649 nM.
For `Nc1nc2[nH]cc(CCCCCCc3ccc(C(=O)N[C@@H](CCC(=O)O)C(=O)O)cc3)c2c(=O)[nH]1`, the concentration for half-maximal inhibition (IC50) in [2], in assay [5], in assay [6] and in assay [8] was greater than 1000 nM each time.
The molecule `Nc1nc2c(c(=O)[nH]1)C[C@@H](CCc1ccc(C(=O)N[C@@H](CCC(=O)O)C(=O)O)cc1)CN2` [LOMETREXOL] showed an IC50 in assay [2] greater than 1000 nM.
Turning to `Nc1nc2[nH]c(CCCCCCc3ccc(C(=O)N[C@@H](CCC(=O)O)C(=O)O)cc3)cc2c(=O)[nH]1`, the 50% inhibitory concentration (IC50) in assay [2] and in [8] was greater than 1000 nM throughout.
Consider `CN(C)C(=N)NC(=N)N` [METFORMIN], for which, in assay [9], the inhibition of growth at 10000 µM worked out at 32%. For the same molecule, the inhibition entry in assay [10] was “inactive”.
As for `Cc1nc(=O)c2cc(CN(C)c3ccc(C(=O)N[C@@H](CCC(=O)O)C(=O)O)s3)ccc2[nH]1` [RALTITREXED], the IC50 in [2] was greater than 1000 nM.
